Calls of active or inactive are those of the source. The calls are words filed in the database; no cut-off is given here.
Columns and labels:
[1] = target: Transcription initiation factor TFIID subunit 1 (Homo sapiens) (UniProt P21675); test: Binding affinity to human partial length TAF1 bromodomain 2 (D1521 to D1656 residues) expressed in Escherichia coli BL21 cells assessed as residual binding level at 1 uM measured after 1 hr by quantitative PCR based BROMOscan assay relative to control
Method in brief: (§1)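 Bromodomain panel screen (32 bromodomains) run at 1 μM single concentration; primary binding reported as 'Percent Control', lower values meaning stronger interaction.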

[2] = target: SWI/SNF-related matrix-associated actin-dependent regulator of chromatin subfamily A member 2 (Homo sapiens) (UniProt P51531); test: Binding affinity to human partial length SMARCA2 (S1377 to Q1486 residues) expressed in Escherichia coli BL21 cells assessed as residual binding level at 1 uM measured after 1 hr by quantitative PCR based BROMOscan assay relative to control; method in brief: as §1
Cytochrome P450 2D6 = Cytochrome P450 2D6 (Homo sapiens, UniProt P10635); test: Time-dependent inhibition of CYP2D6 in human liver microsomes at 10 uM using dextromethorphan as substrate preincubated up to 30 mins followed by NADPH generating system addition and measured after 10 mins; format: ADME
Cytochrome P450 2D6, sequence (P10635 whole entry): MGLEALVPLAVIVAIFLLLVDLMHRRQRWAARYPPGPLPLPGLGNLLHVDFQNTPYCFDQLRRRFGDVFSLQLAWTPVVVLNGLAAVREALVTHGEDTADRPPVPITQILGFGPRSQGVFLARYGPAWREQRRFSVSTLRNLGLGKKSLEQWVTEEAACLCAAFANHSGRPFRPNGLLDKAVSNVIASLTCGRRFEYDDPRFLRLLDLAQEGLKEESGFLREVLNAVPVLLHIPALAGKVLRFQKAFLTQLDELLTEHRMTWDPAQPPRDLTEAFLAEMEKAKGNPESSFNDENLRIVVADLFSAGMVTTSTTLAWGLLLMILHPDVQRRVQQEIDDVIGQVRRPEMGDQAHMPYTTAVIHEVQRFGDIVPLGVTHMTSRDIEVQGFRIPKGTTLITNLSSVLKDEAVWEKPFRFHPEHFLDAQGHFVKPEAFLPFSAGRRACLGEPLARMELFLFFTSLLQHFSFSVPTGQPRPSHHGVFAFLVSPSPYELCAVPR
Method in brief: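 Human liver microsomes 0.2 mg/mL, 100 mM phosphate pH 7.4, 10 μM test compound, preincubated 0, 5, 10 and 30 min at 37 °C; then NADPH plus probe cocktail (5 μM midazolam, 50 μM testosterone, 5 μM dextromethorphan, 10 μM diclofenac, 50 μM phenacetin, 50 μM S-(+)-mephenytoin) added; 10 min reaction; kobs in units of 10^-4/min.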

[3] = target: Bromodomain testis-specific protein (Homo sapiens) (UniProt Q58F21); test: Binding affinity to human partial length BRDT bromodomain 1 (N21 to E137 residues) expressed in Escherichia coli BL21 cells assessed as residual binding level at 1 uM measured after 1 hr by quantitative PCR based BROMOscan assay relative to control
Method in brief: (§2)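 A BROMOScan competition-binding panel of 32 bromodomains was run at a single 1 μM compound concentration. Results are primary-screen 'Percent Control', where lower values indicate stronger binding.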

[4] = target: Bromodomain-containing protein 2 (Homo sapiens) (UniProt P25440); test: Binding affinity to human partial length BRD2 bromodomain 2 isoform 1 (E348 to D455 residues) expressed in Escherichia coli BL21 cells assessed as residual binding level at 1 uM measured after 1 hr by quantitative PCR based BROMOscan assay relative to control; method in brief: as §2
Bromodomain-containing protein 2 (Homo sapiens), sequence (P25440 whole entry, looked up, the tested form may be a part, canonical isoform): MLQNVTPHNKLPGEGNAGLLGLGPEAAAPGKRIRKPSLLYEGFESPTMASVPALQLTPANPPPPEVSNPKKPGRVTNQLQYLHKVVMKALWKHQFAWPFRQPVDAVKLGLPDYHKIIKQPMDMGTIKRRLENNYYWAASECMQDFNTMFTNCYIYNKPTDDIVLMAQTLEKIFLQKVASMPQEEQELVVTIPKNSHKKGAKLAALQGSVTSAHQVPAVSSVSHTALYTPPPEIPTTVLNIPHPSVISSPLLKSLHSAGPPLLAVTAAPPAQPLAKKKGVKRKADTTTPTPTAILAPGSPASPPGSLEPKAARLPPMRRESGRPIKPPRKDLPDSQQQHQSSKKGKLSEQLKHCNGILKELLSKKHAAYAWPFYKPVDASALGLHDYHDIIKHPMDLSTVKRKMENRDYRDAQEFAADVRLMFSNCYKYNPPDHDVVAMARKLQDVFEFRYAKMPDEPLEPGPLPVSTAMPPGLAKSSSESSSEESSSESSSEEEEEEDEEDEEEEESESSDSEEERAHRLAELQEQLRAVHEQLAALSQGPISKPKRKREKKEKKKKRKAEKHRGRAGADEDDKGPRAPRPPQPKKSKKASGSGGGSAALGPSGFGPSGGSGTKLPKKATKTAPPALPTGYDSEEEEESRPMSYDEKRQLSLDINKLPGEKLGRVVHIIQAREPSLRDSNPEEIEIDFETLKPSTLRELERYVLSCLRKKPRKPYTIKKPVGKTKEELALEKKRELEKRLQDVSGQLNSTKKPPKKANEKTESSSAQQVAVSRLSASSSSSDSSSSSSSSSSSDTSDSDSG

[5] = target: Histone acetyltransferase KAT2B (Homo sapiens) (UniProt Q92831); test: Binding affinity to human partial length PCAF (G715 to D831 residues) expressed in mammalian expression system assessed as residual binding level at 1 uM measured after 1 hr by quantitative PCR based BROMOscan assay relative to control; method in brief: as §1
Histone acetyltransferase KAT2B (Homo sapiens), sequence (Q92831 whole entry, looked up, the tested form may be a part): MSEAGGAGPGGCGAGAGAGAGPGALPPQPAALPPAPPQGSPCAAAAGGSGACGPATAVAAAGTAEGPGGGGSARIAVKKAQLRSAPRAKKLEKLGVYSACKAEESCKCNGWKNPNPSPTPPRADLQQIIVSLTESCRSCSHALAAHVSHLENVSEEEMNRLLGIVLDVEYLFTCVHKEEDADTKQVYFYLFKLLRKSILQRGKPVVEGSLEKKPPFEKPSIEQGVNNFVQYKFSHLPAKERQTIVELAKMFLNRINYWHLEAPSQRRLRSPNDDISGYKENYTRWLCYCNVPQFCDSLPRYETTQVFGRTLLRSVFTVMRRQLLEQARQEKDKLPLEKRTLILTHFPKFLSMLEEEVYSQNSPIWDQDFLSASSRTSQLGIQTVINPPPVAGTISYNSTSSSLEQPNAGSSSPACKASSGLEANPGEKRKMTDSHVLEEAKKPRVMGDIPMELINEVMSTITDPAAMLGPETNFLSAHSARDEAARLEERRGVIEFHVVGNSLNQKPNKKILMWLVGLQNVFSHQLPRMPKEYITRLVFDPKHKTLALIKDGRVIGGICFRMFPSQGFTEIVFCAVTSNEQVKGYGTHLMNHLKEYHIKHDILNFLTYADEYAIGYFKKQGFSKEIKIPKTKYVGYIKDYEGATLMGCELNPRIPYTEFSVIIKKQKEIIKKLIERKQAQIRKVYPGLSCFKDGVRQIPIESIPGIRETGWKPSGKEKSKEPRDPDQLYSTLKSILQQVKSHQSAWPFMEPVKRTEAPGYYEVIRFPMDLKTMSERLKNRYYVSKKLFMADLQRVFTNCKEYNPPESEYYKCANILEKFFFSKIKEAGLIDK

[6] = target: Bromodomain adjacent to zinc finger domain protein 2B (Homo sapiens) (UniProt Q9UIF8); test: Binding affinity to human partial length BAZ2B (S2054 to S2168 residues) expressed in Escherichia coli BL21 cells assessed as residual binding level at 1 uM measured after 1 hr by quantitative PCR based BROMOscan assay relative to control; method in brief: as §2
Bromodomain adjacent to zinc finger domain protein 2B (Homo sapiens), sequence (Q9UIF8 whole entry, the tested form may be a part): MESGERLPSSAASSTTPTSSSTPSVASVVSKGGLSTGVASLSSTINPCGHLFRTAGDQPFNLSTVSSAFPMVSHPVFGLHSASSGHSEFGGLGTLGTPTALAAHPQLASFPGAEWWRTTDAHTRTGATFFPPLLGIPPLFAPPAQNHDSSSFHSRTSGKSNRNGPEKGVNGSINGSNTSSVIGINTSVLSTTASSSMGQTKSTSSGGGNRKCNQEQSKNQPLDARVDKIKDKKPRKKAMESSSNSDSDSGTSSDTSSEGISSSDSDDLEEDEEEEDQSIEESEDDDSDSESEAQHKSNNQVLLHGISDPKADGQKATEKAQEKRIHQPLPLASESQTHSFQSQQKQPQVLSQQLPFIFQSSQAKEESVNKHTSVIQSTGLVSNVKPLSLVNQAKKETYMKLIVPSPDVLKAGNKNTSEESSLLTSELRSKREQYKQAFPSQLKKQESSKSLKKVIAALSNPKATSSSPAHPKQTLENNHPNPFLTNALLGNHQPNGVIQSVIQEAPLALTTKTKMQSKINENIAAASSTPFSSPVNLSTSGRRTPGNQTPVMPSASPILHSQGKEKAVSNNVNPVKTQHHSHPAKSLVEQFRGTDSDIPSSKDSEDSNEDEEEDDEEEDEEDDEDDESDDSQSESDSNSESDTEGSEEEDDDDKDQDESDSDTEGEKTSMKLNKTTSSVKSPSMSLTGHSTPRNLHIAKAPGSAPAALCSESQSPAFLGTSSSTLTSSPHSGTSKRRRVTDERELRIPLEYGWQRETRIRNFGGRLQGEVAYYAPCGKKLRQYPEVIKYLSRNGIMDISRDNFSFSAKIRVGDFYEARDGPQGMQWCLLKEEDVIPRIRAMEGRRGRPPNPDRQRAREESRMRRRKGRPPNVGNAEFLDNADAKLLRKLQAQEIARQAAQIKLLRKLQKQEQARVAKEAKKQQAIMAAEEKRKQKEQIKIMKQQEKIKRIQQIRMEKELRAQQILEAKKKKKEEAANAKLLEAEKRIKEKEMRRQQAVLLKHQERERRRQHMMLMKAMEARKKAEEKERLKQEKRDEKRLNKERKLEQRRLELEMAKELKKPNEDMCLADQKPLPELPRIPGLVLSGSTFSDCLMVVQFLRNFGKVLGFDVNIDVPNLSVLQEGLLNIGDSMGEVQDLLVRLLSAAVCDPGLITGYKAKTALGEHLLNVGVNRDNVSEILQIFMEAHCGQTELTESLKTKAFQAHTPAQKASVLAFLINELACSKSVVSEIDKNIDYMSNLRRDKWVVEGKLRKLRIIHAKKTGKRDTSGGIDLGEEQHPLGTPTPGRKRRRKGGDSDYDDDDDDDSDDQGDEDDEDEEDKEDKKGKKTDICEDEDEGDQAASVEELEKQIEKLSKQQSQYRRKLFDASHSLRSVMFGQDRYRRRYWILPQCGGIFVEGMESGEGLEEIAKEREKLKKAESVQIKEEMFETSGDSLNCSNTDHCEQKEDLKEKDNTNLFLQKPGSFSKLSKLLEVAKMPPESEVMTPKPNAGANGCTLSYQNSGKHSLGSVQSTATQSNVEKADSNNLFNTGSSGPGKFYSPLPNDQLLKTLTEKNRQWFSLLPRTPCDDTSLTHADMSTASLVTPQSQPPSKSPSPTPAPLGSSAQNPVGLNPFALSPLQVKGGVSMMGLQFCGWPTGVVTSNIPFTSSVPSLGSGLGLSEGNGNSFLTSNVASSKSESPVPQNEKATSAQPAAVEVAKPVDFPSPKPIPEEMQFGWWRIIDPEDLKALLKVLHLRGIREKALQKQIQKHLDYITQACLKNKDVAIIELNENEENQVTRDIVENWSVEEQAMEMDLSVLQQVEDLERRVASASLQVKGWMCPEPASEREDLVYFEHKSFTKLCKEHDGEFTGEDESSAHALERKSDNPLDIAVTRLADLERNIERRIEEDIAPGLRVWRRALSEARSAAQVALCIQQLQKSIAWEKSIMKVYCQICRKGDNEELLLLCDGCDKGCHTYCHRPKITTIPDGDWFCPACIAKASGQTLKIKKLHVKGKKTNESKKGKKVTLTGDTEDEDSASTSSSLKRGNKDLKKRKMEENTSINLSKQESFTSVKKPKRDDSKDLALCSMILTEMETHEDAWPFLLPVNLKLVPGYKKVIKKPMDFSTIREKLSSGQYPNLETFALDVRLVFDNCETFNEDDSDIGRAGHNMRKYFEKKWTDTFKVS

[7] = target: Bromodomain-containing protein 9 (Homo sapiens) (UniProt Q9H8M2); test: Binding affinity to human partial length BRD9 (R130 to V259 residues) expressed in Escherichia coli BL21 cells assessed as residual binding level at 1 uM measured after 1 hr by quantitative PCR based BROMOscan assay relative to control; method in brief: as §2
Bromodomain-containing protein 9 (Homo sapiens), sequence (Q9H8M2 whole entry, the tested form may be a part): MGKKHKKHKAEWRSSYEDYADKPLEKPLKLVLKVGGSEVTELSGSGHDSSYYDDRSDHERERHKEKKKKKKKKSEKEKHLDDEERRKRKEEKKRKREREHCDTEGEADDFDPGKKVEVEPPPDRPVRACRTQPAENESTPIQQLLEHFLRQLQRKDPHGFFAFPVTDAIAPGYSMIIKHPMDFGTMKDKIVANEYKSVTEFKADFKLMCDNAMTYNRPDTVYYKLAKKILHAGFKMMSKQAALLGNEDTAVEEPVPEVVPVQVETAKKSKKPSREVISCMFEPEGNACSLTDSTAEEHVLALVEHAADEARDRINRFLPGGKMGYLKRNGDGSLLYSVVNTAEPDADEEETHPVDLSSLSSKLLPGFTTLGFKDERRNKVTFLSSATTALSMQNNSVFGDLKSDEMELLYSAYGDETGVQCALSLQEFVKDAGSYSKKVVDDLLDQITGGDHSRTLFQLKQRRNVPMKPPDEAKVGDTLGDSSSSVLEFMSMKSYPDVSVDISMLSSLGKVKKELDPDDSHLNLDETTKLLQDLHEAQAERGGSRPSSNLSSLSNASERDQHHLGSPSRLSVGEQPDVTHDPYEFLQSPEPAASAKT

[8] = target: Bromodomain-containing protein 2 (Homo sapiens) (UniProt P25440); test: Inhibition of BRD2 bromodomain 1 (unknown origin)
[9] = target: T1, Bromodomain-containing protein 4 (Homo sapiens, UniProt O60885); test: Binding affinity to His6-tagged human BRD4 bromodomain 1 expressed in Escherichia coli BL21(DE3) )-codon plus-RIL cells by isothermal titration calorimetric method
Method in brief: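 BRD4 BD1 was His6-tagged and expressed in E. coli BL21(DE3)-codon plus-RIL with IPTG induction overnight at 16 °C. It was purified on Ni-NTA with imidazole step elution and concentrated in HEPES pH 7.5/NaCl/DTT gel filtration buffer. Kd was measured by isothermal titration calorimetry.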

MDA-MB-468 = test: Antiproliferative activity against human MDA-MB-468 cells after 72 hrs by CCK8 or SRB assay; format: functional, cell-based
[10] = target: T1, Bromodomain-containing protein 4; test: Inhibition of BRD4 in human MV4-11 cells assessed as reduction in BCL2 phosphorylation at ser70 residues after 24 hrs by Western blot analysis; format: cell-based
Method in brief: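 MV4-11 cells exposed to graded doses for 24 h; lysates immunoblotted for phospho-BCL2, with GAPDH as loading control.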

MV4-11 [11] = test: Induction of apoptosis in human MV4-11 cells assessed as reduction in BCL-xL level after 24 hrs by Western blot analysis; format: functional, cell-based
Method in brief: (§3)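 MV4-11 cells exposed to compound at the indicated doses for 24 h; lysates probed by Western blotting for the target protein, with GAPDH as loading control.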

MV4-11 [12] = test: Induction of apoptosis in human MV4-11 cells assessed as reduction in PUMA level after 24 hrs by Western blot analysis; format: functional, cell-based; method in brief: as §3
[13] = Tmax in rat brain at 50 mg/kg, po; format: ADME, organism-based
Method in brief: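 Rats dosed orally at 50 mg/kg in 1% DMSO/0.5% HPMC; drug measured in plasma and brain.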

[14] = Tmax in ICR mouse plasma at 100 mg/kg, po administered via gavage measured after 0.25 to 24 hrs by UPLC/MS analysis; format: ADME, organism-based
Method in brief: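 Male ICR mice dosed orally (3, 10 or 100 mg/kg, per line) in 1% DMSO/0.5% HPMC vehicle; plasma drug levels measured.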

[15] = Cmax in ICR mouse plasma at 100 mg/kg, po administered via gavage measured after 0.25 to 24 hrs by UPLC/MS analysis; format: ADME, organism-based; design: dose 100 mg/kg, route oral
Method in brief: (§4)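 Male ICR mice dosed orally in 1% DMSO/0.5% HPMC vehicle; plasma or brain drug levels used to derive Tmax, Cmax, AUC0-t, AUC0-inf and T1/2.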

[16] = AUC (0 to t) in ICR mouse brain at 50 mg/kg, po administered via gavage measured after 0.25 to 24 hrs by UPLC/MS analysis; format: ADME, organism-based; design: time lower 0.25 hr, dose 50 mg/kg, time upper 24 hr, route oral
Method in brief: (§5)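 Male ICR mice were dosed orally in 1% DMSO/0.5% HPMC vehicle. Plasma (and brain, where stated) concentrations gave Tmax, Cmax, T1/2, AUC0-t and AUC0-inf.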

[17] = AUC (0 to infinity) in rat brain at 50 mg/kg, po; format: ADME, organism-based; design: dose 50 mg/kg, time infinity, route oral
Method in brief: (§6)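 Compound was given orally or intravenously in 1% DMSO/0.5% HPMC vehicle. Concentrations in plasma, or in brain where stated, gave Tmax, Cmax, T1/2, AUC0-t and AUC0-inf.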

[18] = AUC (0 to infinity) in ICR mouse plasma at 100 mg/kg, po administered via gavage measured after 0.25 to 24 hrs by UPLC/MS analysis; format: ADME, organism-based; design: dose 100 mg/kg, time infinity, route oral; method in brief: as §5
[19] = AUC (0 to infinity) in rat plasma at 3 mg/kg, iv; format: ADME, organism-based; design: dose 3 mg/kg, route intravenous, time infinity; method in brief: as §6
[20] = AUC (0 to infinity) in dog plasma at 1 mg/kg, iv; format: ADME, organism-based, Canis lupus familiaris; design: dose 1 mg/kg, time infinity, route intravenous; method in brief: as §6
[21] = Half life in ICR mouse plasma at 50 mg/kg, po administered via gavage measured after 0.25 to 24 hrs by UPLC/MS analysis; format: ADME, organism-based; method in brief: as §4
[22] = Toxicity in Balb/c nude mouse xenografted with human MV4-11 cells assessed as reduction in body weight at 10 to 50 mg/kg, administered once daily; format: organism-based; conditions: in vivo

For `Cc1ccc(-n2nc(C(=O)N3C[C@@H](C)N[C@@H](C)C3)nc2-c2ccc3c(c2)N(C2CCCC2)[C@H](C)C(=O)N3C)cc1`, the Activity [1] was 5 to 20%, the Activity [2] was 70 to 100% and the TDI (Cytochrome P450 2D6) was “Not Active”. For the same compound, the Activity [3] was < 5%, the Activity [4] was < 5% and the Activity [5] was 70 to 100%. The Activity [6] was 70 to 100%, the Activity [7] was 70 to 100% and the “inhibition activity call (active/inactive)” value [8] was “Active”. The Kd [9] was 15.2 nM, the Activity (MDA-MB-468) was “Active” and the inhibition [10] was “Dose-dependent effect”. The Activity (MV4-11 [11]) was “Dose-dependent effect”, the Activity (MV4-11 [12]) was “Dose-dependent effect” and the Tmax [13] was 0.9 h. It also gave a Tmax [14] of 1.5 h, a Cmax [15] of 13800 ng/mL and an AUC(0-t) [16] of 2320 ng·h/mL. It also gave an AUC(0-inf) [17] of 399 ng·h/mL, an AUC(0-inf) [18] of 82400 ng·h/mL and an AUC(0-inf) [19] of 2080 ng·h/mL. For the same compound, the AUC(0-inf) [20] was 856 ng·h/mL, the half-life [21] was 2.8 h and the Activity [22] was “Non-Toxic”.

Reference: ChEMBL document CHEMBL4414574, “Structure-Based Discovery and Development of a Series of Potent and Selective Bromodomain and Extra-Terminal Protein Inhibitors” (J Med Chem, 2019)
